# Source: ChEMBL document CHEMBL5385966, “Synthesis and biological evaluation of new naphthalimide-thiourea derivatives as potent antimicrobial agents active against multidrug-resistant Staphylococcus aureus and Mycobacterium tuberculosis” (RSC Med Chem, 2024)
# Active and inactive are the calls of the source. The calls are words filed in the database; no cut-off is given here.
# Experiments:
# [1] = test system: Mycobacterium tuberculosis; test: Antimycobacterial activity against Mycobacterium tuberculosis H37Rv ATCC 27294 assessed as bacterial growth inhibition incubated for 7 days by resazurin dye based broth microdilution method; type: functional; conditions: H37Rv ATCC 27294, 168 h, time 7 day
# Summary of the method: (§1)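 Broth microdilution in Middlebrook 7H9 with 10% ADC-Tween-80 (0.2% glycerol, 0.05% Tween-80), inoculum ~10⁶ cfu/mL. Compounds came from 10 mg/mL DMSO stocks and were tested as two-fold serial dilutions at 37 °C, 7 days for M. tuberculosis H37Rv and 72 h for NTM. Growth was read visually with PrestoBlue resazurin dye; MIC was the lowest concentration preventing growth. Triplicate determinations, each in duplicate.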
# Staphylococcus aureus [2] = test: Antibacterial activity against methicillin/ceftriaxone/meropenem-resistant Staphylococcus aureus NRS10198 clinical isolate assessed as bacterial growth inhibition incubated for 16 to 18 hrs by CLSI based antibiotic susceptibility testing method; type: functional; conditions: time 16-18 hrs
# Summary of the method: (§2)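 Broth microdilution in cation-adjusted Mueller-Hinton broth. Compounds were tested at […], with levofloxacin as reference and medium-only controls. Plates were incubated at 37 °C for 16-18 h. MIC was the lowest concentration with no visible growth; three independent determinations, each in duplicate.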
# Acinetobacter baumannii = test: Antibacterial activity against Acinetobacter baumannii BAA 1605 assessed as bacterial growth inhibition incubated for 16 to 18 hrs by CLSI based antibiotic susceptibility testing method; type: functional, organism-based; conditions: time 16-18 hrs; summary of the method: as §2
# Staphylococcus aureus [3] = test: Antibacterial activity against methicillin/ceftriaxone/meropenem/vancomycin/teicoplanin-resistant Staphylococcus aureus VRS4 clinical isolate assessed as bacterial growth inhibition incubated for 16 to 18 hrs by CLSI based antibiotic susceptibility testing method; type: functional; conditions: time 16-18 hrs; summary of the method: as §2
# Staphylococcus aureus [4] = test: Antibacterial activity against methicillin/ceftriaxone/meropenem/gentamycin/linezolid-resistant Staphylococcus aureus NRS10100 clinical isolate assessed as bacterial growth inhibition incubated for 16 to 18 hrs by CLSI based antibiotic susceptibility testing method; type: functional; conditions: time 16-18 hrs; summary of the method: as §2
# Staphylococcus aureus [5] = test: Antibacterial activity against methicillin/ceftriaxone/meropenem/vancomycin/teicoplanin-resistant Staphylococcus aureus VRS12 clinical isolate assessed as bacterial growth inhibition incubated for 16 to 18 hrs by CLSI based antibiotic susceptibility testing method; type: functional; conditions: time 16-18 hrs; summary of the method: as §2
# [6] = test system: Mycobacteroides abscessus; test: Antimycobacterial activity against Mycobacterium abscessus ATCC 19977 assessed as bacterial growth inhibition incubated for 72 hrs by resazurin dye based broth microdilution method; type: functional, organism-based; summary of the method: as §1
# Pseudomonas aeruginosa = test: Antibacterial activity against Pseudomonas aeruginosa ATCC 27853 assessed as bacterial growth inhibition incubated for 16 to 18 hrs by CLSI based antibiotic susceptibility testing method; type: functional, organism-based; conditions: time 16-18 hrs; summary of the method: as §2
# Staphylococcus aureus [7] = test: Antibacterial activity against methicillin/ceftriaxone-resistant Staphylococcus aureus NRS10194 clinical isolate assessed as bacterial growth inhibition incubated for 16 to 18 hrs by CLSI based antibiotic susceptibility testing method; type: functional; conditions: time 16-18 hrs; summary of the method: as §2
# Staphylococcus aureus [8] = test: Antibacterial activity against methicillin/ceftriaxone/meropenem/gentamycin/vancomycin/teicoplanin-resistant Staphylococcus aureus VRS1 clinical isolate assessed as bacterial growth inhibition incubated for 16 to 18 hrs by CLSI based antibiotic susceptibility testing method; type: functional; conditions: time 16-18 hrs; summary of the method: as §2
# Klebsiella pneumoniae = test: Antibacterial activity against Klebsiella pneumoniae BAA 1705 assessed as bacterial growth inhibition incubated for 16 to 18 hrs by CLSI based antibiotic susceptibility testing method; type: functional, organism-based; conditions: time 16-18 hrs; summary of the method: as §2
# Staphylococcus aureus [9] = test: Antibacterial activity against methicillin/ceftriaxone/meropenem-resistant Staphylococcus aureus NRS10191 clinical isolate assessed as bacterial growth inhibition incubated for 16 to 18 hrs by CLSI based antibiotic susceptibility testing method; type: functional; conditions: time 16-18 hrs; summary of the method: as §2
# Escherichia coli = test: Antibacterial activity against Escherichia coli ATCC 25922 assessed as bacterial growth inhibition incubated for 16 to 18 hrs by CLSI based antibiotic susceptibility testing method; type: functional, organism-based; conditions: time 16-18 hrs; summary of the method: as §2
# Staphylococcus aureus [10] = test: Antibacterial activity against methicillin/ceftriaxone/meropenem-resistant Staphylococcus aureus NRS10193 clinical isolate assessed as bacterial growth inhibition incubated for 16 to 18 hrs by CLSI based antibiotic susceptibility testing method; type: functional; conditions: time 16-18 hrs; summary of the method: as §2
# Staphylococcus aureus [11] = test: Antibacterial activity against methicillin/ceftriaxone/meropenem/gentamycin/linezolid-resistant Staphylococcus aureus NRS10119 clinical isolate assessed as bacterial growth inhibition incubated for 16 to 18 hrs by CLSI based antibiotic susceptibility testing method; type: functional; conditions: time 16-18 hrs; summary of the method: as §2
# Staphylococcus aureus [12] = test: Antibacterial activity against methicillin/ceftriaxone/meropenem-resistant Staphylococcus aureus NRS10186 clinical isolate assessed as bacterial growth inhibition incubated for 16 to 18 hrs by CLSI based antibiotic susceptibility testing method; type: functional; conditions: time 16-18 hrs; summary of the method: as §2
# Staphylococcus aureus [13] = test: Antibacterial activity against methicillin-sensitive Staphylococcus aureus ATCC 29213 clinical isolate assessed as bacterial growth inhibition incubated for 16 to 18 hrs by CLSI based antibiotic susceptibility testing method; type: functional; conditions: time 16-18 hrs; summary of the method: as §2
# Staphylococcus aureus [14] = test: Antibacterial activity against methicillin/ceftriaxone/meropenem-resistant Staphylococcus aureus NRS10129 clinical isolate assessed as bacterial growth inhibition incubated for 16 to 18 hrs by CLSI based antibiotic susceptibility testing method; type: functional; conditions: time 16-18 hrs; summary of the method: as §2
# Staphylococcus aureus [15] = test: Bactericidal activity against Staphylococcus aureus ATCC 29213 assessed as reduction in remnant bacterial cells at 10 times MIC measured for 24 hrs by time-kill assay; type: functional
# Summary of the method: (§3)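 Time-kill assay: S. aureus ATCC 29213 at ~10⁶ cfu/mL in MHB, exposed to 1X and 10X MIC at 37 °C, in triplicate. Samples taken at 0, 1, 6 and 24 h were serially diluted in PBS and plated on TSA for 18-20 h at 37 °C. Surviving cfu/mL were counted against untreated controls.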
# Staphylococcus aureus [16] = test: Bactericidal activity against Staphylococcus aureus ATCC 29213 assessed as reduction in remnant bacterial cells measured for 24 hrs by time-kill assay; type: functional, organism-based; summary of the method: as §3
# [17] = Cytotoxicity against African green monkey Vero cells by MTT assay; type: toxicity, cell-based; conditions: chlorocebus sabaeus
# Summary of the method: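 Vero cells were seeded at ~10³ per well at 37 °C, 5% CO2. After 24 h, compounds were added at 5-100 mg/L for 72 h. […] was added for 4 h, formazan was dissolved in DMSO and read at 540 nm. CC50 was taken as the lowest concentration reducing viability by 50%; doxorubicin was the positive control; triplicate.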
# [18] = Selectivity index, ratio of CC50 for African green monkey Vero cells to MIC for Staphylococcus aureus ATCC 29213; type: toxicity, cell-based; conditions: read-out: Selectivity Index
# Mycobacteroides chelonae = test: Antimycobacterial activity against Mycobacteroides chelonae ATCC 35752 assessed as bacterial growth inhibition incubated for 72 hrs by resazurin dye based broth microdilution method; type: functional, organism-based; summary of the method: as §1
# Staphylococcus aureus [19] = test: Antibacterial activity against Staphylococcus aureus ATCC 29213 assessed as bacterial growth inhibition incubated for 16 to 18 hrs by CLSI based antibiotic susceptibility testing method; type: functional; conditions: time 16-18 hrs; summary of the method: as §2
# [20] = test system: Mycolicibacterium fortuitum; test: Antimycobacterial activity against Mycobacterium fortuitum ATCC 6841 assessed as bacterial growth inhibition incubated for 72 hrs by resazurin dye based broth microdilution method; type: functional, organism-based; summary of the method: as §1
# Staphylococcus aureus [21] = test: Antibacterial activity against methicillin/ceftriaxone/meropenem-resistant Staphylococcus aureus NRS10192 clinical isolate assessed as bacterial growth inhibition incubated for 16 to 18 hrs by CLSI based antibiotic susceptibility testing method; type: functional; conditions: time 16-18 hrs; summary of the method: as §2
# Staphylococcus aureus [22] = test: Antimicrobial activity against methicillin-resistant Staphylococcus aureus Newman assessed as microbial growth inhibition; type: functional
# Staphylococcus aureus [23] = test: Antimicrobial activity against Staphylococcus aureus assessed as microbial growth inhibition; type: functional
# Staphylococcus aureus [24] = test: Antimicrobial activity against methicillin-resistant Staphylococcus aureus assessed as microbial growth inhibition by NCCLS based assay; type: functional
Compound,MIC [1],MIC (Staphylococcus aureus [2]),growth inhibition (GI) (Acinetobacter baumannii),MIC (Staphylococcus aureus [3]),MIC (Staphylococcus aureus [4]),MIC (Staphylococcus aureus [5]),growth inhibition (GI) [6],growth inhibition (GI) (Pseudomonas aeruginosa),MIC (Staphylococcus aureus [7]),MIC (Staphylococcus aureus [8]),growth inhibition (GI) (Klebsiella pneumoniae),MIC (Staphylococcus aureus [9]),growth inhibition (GI) (Escherichia coli),MIC (Staphylococcus aureus [10]),MIC (Staphylococcus aureus [11]),MIC (Staphylococcus aureus [12]),MIC (Staphylococcus aureus [13]),MIC (Staphylococcus aureus [14]),CC50 [17],selectivity ratio [18],also measured
O=C1c2cccc3cccc(c23)C(=O)N1CCN1CCN(C(=S)NC2CCCCC2)CC1,4 mg/L,0.25 mg/L,inactive,0.25 mg/L,0.25 mg/L,0.5 mg/L,inactive,inactive,0.25 mg/L,0.25 mg/L,inactive,0.25 mg/L,inactive,0.25 mg/L,0.25 mg/L,0.25 mg/L,0.25 mg/L,0.25 mg/L,> 20 mg/L,> 160,Activity (Staphylococcus aureus [15]): ~5 log10CFU/ml; Activity (Staphylococcus aureus [16]): Dose-Dependent Effect; growth inhibition (GI) (Mycobacteroides chelonae): inactive; MIC (Staphylococcus aureus [19]): 0.125 mg/L; growth inhibition (GI) [20]: inactive; MIC (Staphylococcus aureus [21]): 0.25 mg/L
S=C(Nc1ccc(Cl)cc1)n1ccc(OCc2ccccc2)n1,,,,,,,,,,,,,,,,,,,,,MIC (Staphylococcus aureus [22]): 0.15 µM
CCCCCc1nnc(NC(=S)NS(=O)(=O)c2ccc(C)cc2)s1,,,,,,,,,,,,,,,,,,,,,MIC (Staphylococcus aureus [23]): 0.78 mg/L
CCNc1ccc2c3c(cccc13)C(=O)N(CC(O)Cn1c([N+](=O)[O-])cnc1C)C2=O (stereo not drawn),,,,,,,,,,,,,,,,,,,,,MIC (Staphylococcus aureus [24]): 40 µM
O=C1c2cccc3cccc(c23)C(=O)N1CCN1CCN(C(=S)NC2CCCC2)CC1,2 mg/L,0.125 mg/L,inactive,0.125 mg/L,0.25 mg/L,0.25 mg/L,inactive,inactive,0.125 mg/L,0.125 mg/L,inactive,0.125 mg/L,inactive,0.125 mg/L,0.125 mg/L,0.25 mg/L,0.125 mg/L,0.25 mg/L,> 20 mg/L,> 160,Activity (Staphylococcus aureus [15]): ~5 log10CFU/ml; Activity (Staphylococcus aureus [16]): Dose-Dependent Effect; growth inhibition (GI) (Mycobacteroides chelonae): inactive; MIC (Staphylococcus aureus [19]): 0.125 mg/L; growth inhibition (GI) [20]: inactive; MIC (Staphylococcus aureus [21]): 0.125 mg/L
O=C(CN1C(=O)c2cccc3cccc(c23)C1=O)N1CCC(NC(=S)NC2CCCC2)CC1,> 64 mg/L,0.06 mg/L,inactive,0.06 mg/L,0.06 mg/L,0.06 mg/L,inactive,inactive,0.06 mg/L,0.06 mg/L,inactive,0.06 mg/L,inactive,0.06 mg/L,0.06 mg/L,0.06 mg/L,0.06 mg/L,0.06 mg/L,> 100 mg/L,> 3200,Activity (Staphylococcus aureus [15]): ~5 log10CFU/ml; Activity (Staphylococcus aureus [16]): Dose-Dependent Effect; growth inhibition (GI) (Mycobacteroides chelonae): inactive; MIC (Staphylococcus aureus [19]): 0.031 mg/L; growth inhibition (GI) [20]: inactive; MIC (Staphylococcus aureus [21]): 0.06 mg/L
O=C1c2cccc3cccc(c23)C(=O)N1CCN1CCN(C(=S)NC2CCCCCC2)CC1,> 64 mg/L,1 mg/L,inactive,0.5 mg/L,0.5 mg/L,1 mg/L,inactive,inactive,0.5 mg/L,1 mg/L,inactive,1 mg/L,inactive,1 mg/L,1 mg/L,1 mg/L,0.5 mg/L,0.5 mg/L,> 20 mg/L,> 80,Activity (Staphylococcus aureus [15]): ~5 log10CFU/ml; Activity (Staphylococcus aureus [16]): Dose-Dependent Effect; growth inhibition (GI) (Mycobacteroides chelonae): inactive; MIC (Staphylococcus aureus [19]): 0.25 mg/L; growth inhibition (GI) [20]: inactive; MIC (Staphylococcus aureus [21]): 0.5 mg/L
CCCOC(=O)c1ccc2sc(NC(=S)N[C@@H]3O[C@H](COC(C)=O)[C@@H](OC(C)=O)[C@H](OC(C)=O)[C@H]3OC(C)=O)nc2c1,,,,,,,,,,,,,,,,,,,,,MIC (Staphylococcus aureus [23]): 0.78 mg/L
O=C(CN1C(=O)c2cccc3cccc(c23)C1=O)NC1CCN(C(=S)Nc2ccccc2)CC1,> 64 mg/L,2 mg/L,inactive,2 mg/L,4 mg/L,4 mg/L,inactive,inactive,4 mg/L,2 mg/L,inactive,2 mg/L,inactive,2 mg/L,2 mg/L,2 mg/L,4 mg/L,4 mg/L,> 200 mg/L,> 50,growth inhibition (GI) (Mycobacteroides chelonae): inactive; MIC (Staphylococcus aureus [19]): 4 mg/L; growth inhibition (GI) [20]: inactive; MIC (Staphylococcus aureus [21]): 1 mg/L
COc1ccc(-c2csc(NC(=S)N[C@@H]3O[C@H](COC(C)=O)[C@@H](OC(C)=O)[C@H](OC(C)=O)[C@H]3OC(C)=O)n2)cc1[N+](=O)[O-],,,,,,,,,,,,,,,,,,,,,MIC (Staphylococcus aureus [23]): 0.78 mg/L
